From ChEMBL document CHEMBL4011643, “Triaryl Benzimidazoles as a New Class of Antibacterial Agents against Resistant Pathogenic Microorganisms” (J Med Chem, 2017)
In brackets after ≈: the same amount, converted by molar mass. Activity calls are given as the source filed them. The calls are words filed in the database; no cut-off is given here.

Columns and labels:
Enterococcus faecalis [1] = test: Antibacterial activity against vancomycin-resistant Enterococcus faecalis NCTC 12201 after 20 hrs by broth microdilution method; format: functional; settings: NCTC 12201, 20 h
Method in brief: (§1)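 Broth microdilution in Tryptic Soy Broth; growth read as OD600 after 20 h. MIC taken as the lowest drug concentration giving OD600 below 0.1. Run in triplicate.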

Pseudomonas aeruginosa [2] = test: Antibacterial activity against Pseudomonas aeruginosa PAO1 after 20 hrs in the presence of Pa-beta-N and magnesium ions by broth microdilution method; format: functional; settings: PAO1, 20 h
Method in brief: (§2)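 Broth microdilution in Tryptic Soy Broth, done in triplicate. Growth was read as OD600 after 20 h. MIC is the lowest drug concentration giving OD600 below 0.1.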

Enterococcus faecalis [3] = test: Bactericidal activity against vancomycin-resistant Enterococcus faecalis NCTC 12201 assessed as time required to kill bacteria by >6 log10CFU/ml at 4 times MIC by Miles Misra dilution method; format: functional
Method in brief: (§3)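 Flasks of TSB inoculated at ~10^6 cfu/mL, compound added at 4 × MIC, shaken at 200 rpm and 37 °C. Samples taken at 1, 2, 4, 6 and 24 h and plated by Miles Misra dilution for CFU/mL. Bactericidal means a loss of >3 log CFU/mL. Three independent repeats, error bars SD.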

Enterococcus faecalis [4] = test: Antibacterial activity against vancomycin-sensitive Enterococcus faecalis NCTC 775 after 20 hrs by broth microdilution method; format: functional; settings: NCTC 775, 20 h; method in brief: as §2
Klebsiella pneumoniae [5] = test: Antibacterial activity against Klebsiella pneumoniae NCTC 13368 after 20 hrs in the presence of Pa-beta-N and magnesium ions by broth microdilution method; format: functional; settings: NCTC 13368, 20 h; method in brief: as §2
[6] = Cytotoxicity against human HeLa cells assessed as cell viability at 25 uM after 24 hrs by MTT assay; format: cell-based; settings: read-out: Activity
Method in brief: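 HeLa cells, 10000 per well, were grown at 37 °C in 5% CO2 and allowed to settle for 24 h. Compound was then added in triplicate for 24 h of continuous exposure. Viability was read by MTT colorimetry, with absorbance at 570 nm.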

Acinetobacter baumannii [7] = test: Antibacterial activity against Acinetobacter baumannii AYE after 20 hrs in the presence of PMBN by broth microdilution method; format: functional; method in brief: as §2
Klebsiella pneumoniae [8] = test: Antibacterial activity against Klebsiella pneumoniae M6 after 20 hrs in the presence of Pa-beta-N and magnesium ions by broth microdilution method; format: functional; settings: M6, 20 h; method in brief: as §2
Staphylococcus aureus [9] = test: Antibacterial activity against methicillin-resistant Staphylococcus aureus EMRSA-15 after 20 hrs by broth microdilution method; format: functional; settings: EMRSA-15, 20 h; method in brief: as §1
Klebsiella pneumoniae [10] = test: Antibacterial activity against Klebsiella pneumoniae M6 after 20 hrs in the presence of PMBN by broth microdilution method; format: functional; settings: M6, 20 h; method in brief: as §2
Pseudomonas aeruginosa [11] = test: Antibacterial activity against Pseudomonas aeruginosa NCTC 13437 after 20 hrs in the presence of Pa-beta-N and magnesium ions by broth microdilution method; format: functional; settings: NCTC 13437, 20 h; method in brief: as §2
Pseudomonas aeruginosa [12] = test: Antibacterial activity against Pseudomonas aeruginosa NCTC 13437 after 20 hrs in the presence of PMBN by broth microdilution method; format: functional; settings: NCTC 13437, 20 h; method in brief: as §2
Staphylococcus aureus [13] = test: Antibacterial activity against methicillin-resistant Staphylococcus aureus MRSA252 after 20 hrs by broth microdilution method; format: functional; settings: MRSA252, 20 h; method in brief: as §1
Klebsiella pneumoniae [14] = test: Antibacterial activity against Klebsiella pneumoniae NCTC 13368 after 20 hrs in the presence of PMBN by broth microdilution method; format: functional; settings: NCTC 13368, 20 h; method in brief: as §2
Pseudomonas aeruginosa [15] = test: Antibacterial activity against Pseudomonas aeruginosa NCTC 13437 after 20 hrs by broth microdilution method; format: functional; settings: NCTC 13437, 20 h; method in brief: as §2
Staphylococcus aureus [16] = test: Antibacterial activity against methicillin-sensitive Staphylococcus aureus ATCC 9144 after 20 hrs by broth microdilution method; format: functional; settings: ATCC 9144, 20 h; method in brief: as §2
[17] = Stabilization of FAM/TAMRA-labeled AT-rich DNA duplex (unknown origin) assessed as change in melting temperature at 5 uM by FRET-based assay
Method in brief: (§4)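 FRET melting of a FAM/TAMRA-labelled AT-rich oligonucleotide, 400 nM working solution in 50 mM potassium, 50 mM cacodylate, pH 7.4. DNA was annealed at 85 °C for 6 min, then held at 25 °C for 5 h, and mixed 1:1 with sample. Fluorescence was read every 0.5 °C from 30 to 100 °C, with a 30 s hold per step. ΔTm is measured against the blank, in triplicate.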

Enterococcus faecium = test: Antibacterial activity against vancomycin-resistant Enterococcus faecium NCTC 12204 after 20 hrs by broth microdilution method; format: functional; settings: NCTC 12204, 20 h; method in brief: as §1
Pseudomonas aeruginosa [18] = test: Antibacterial activity against Pseudomonas aeruginosa PAO1 after 20 hrs by broth microdilution method; format: functional; settings: PAO1, 20 h; method in brief: as §2
Klebsiella pneumoniae [19] = test: Antibacterial activity against Klebsiella pneumoniae NCTC 13368 after 20 hrs by broth microdilution method; format: functional; settings: NCTC 13368, 20 h; method in brief: as §2
Klebsiella pneumoniae [20] = test: Antibacterial activity against Klebsiella pneumoniae M6 after 20 hrs by broth microdilution method; format: functional; settings: M6, 20 h; method in brief: as §2
Acinetobacter baumannii [21] = test: Antibacterial activity against Acinetobacter baumannii ATCC 17978 after 20 hrs in the presence of PMBN by broth microdilution method; format: functional; settings: ATCC 17978, 20 h; method in brief: as §2
Enterococcus faecalis [22] = test: Bactericidal activity against vancomycin-resistant Enterococcus faecalis NCTC 12201 at 4 times MIC after 24 hrs by Miles Misra dilution method; format: functional; method in brief: as §3
Staphylococcus aureus [23] = test: Bactericidal activity against methicillin-resistant Staphylococcus aureus EMRSA-15 assessed as time required to kill bacteria by >6 log10CFU/ml at 4 times MIC by Miles Misra dilution method; format: functional; method in brief: as §3
Pseudomonas aeruginosa [24] = test: Antibacterial activity against Pseudomonas aeruginosa PAO1 after 20 hrs in the presence of PMBN by broth microdilution method; format: functional; settings: PAO1, 20 h; method in brief: as §2
Acinetobacter baumannii [25] = test: Antibacterial activity against Acinetobacter baumannii ATCC 17978 after 20 hrs by broth microdilution method; format: functional; settings: ATCC 17978, 20 h; method in brief: as §2
Acinetobacter baumannii [26] = test: Antibacterial activity against Acinetobacter baumannii ATCC 17978 after 20 hrs in the presence of Pa-beta-N and magnesium ions by broth microdilution method; format: functional; settings: ATCC 17978, 20 h; method in brief: as §2
Acinetobacter baumannii [27] = test: Antibacterial activity against Acinetobacter baumannii AYE after 20 hrs by broth microdilution method; format: functional; method in brief: as §2
[28] = Stabilization of FAM/TAMRA-labeled AT-rich DNA duplex (unknown origin) assessed as change in melting temperature at 1 uM by FRET-based assay; method in brief: as §4
Acinetobacter baumannii [29] = test: Antibacterial activity against Acinetobacter baumannii AYE after 20 hrs in the presence of Pa-beta-N and magnesium ions by broth microdilution method; format: functional; method in brief: as §2

With Cc1nc2ccc(C(=O)Nc3cccc(-c4ccc(-n5c(C)nc6cc(C(=O)NCCN(C)C)ccc65)nc4)c3)cc2[nH]1 the MIC (Enterococcus faecalis [1]) was 1 µg/mL (≈ 1.75 µM), the MIC (Pseudomonas aeruginosa [2]) was > 32 µg/mL and the Time (Enterococcus faecalis [3]) was 4 h. The MIC (Enterococcus faecalis [4]) was 4 µg/mL (≈ 6.98 µM), the MIC (Klebsiella pneumoniae [5]) was > 32 µg/mL and the viability at 24 h, 25 µM [6] was > 98%. The MIC (Acinetobacter baumannii [7]) was 32 µg/mL, the MIC (Klebsiella pneumoniae [8]) was > 32 µg/mL and the MIC (Staphylococcus aureus [9]) was 2 µg/mL (≈ 3.49 µM). The MIC (Klebsiella pneumoniae [10]) was 16 µg/mL, the MIC (Pseudomonas aeruginosa [11]) was > 32 µg/mL and the MIC (Pseudomonas aeruginosa [12]) was > 32 µg/mL. For the same compound, the MIC (Staphylococcus aureus [13]) was 8 µg/mL (≈ 14 µM), the MIC (Klebsiella pneumoniae [14]) was > 32 µg/mL and the MIC (Pseudomonas aeruginosa [15]) was > 32 µg/mL. It also gave an MIC (Staphylococcus aureus [16]) of 2 µg/mL (≈ 3.49 µM), a deltaTm [17] of 0.9 °C and an MIC (Enterococcus faecium) of 2 µg/mL (≈ 3.49 µM). For the same compound, the MIC (Pseudomonas aeruginosa [18]) was > 32 µg/mL, the MIC (Klebsiella pneumoniae [19]) was > 32 µg/mL and the MIC (Klebsiella pneumoniae [20]) was > 32 µg/mL. The MIC (Acinetobacter baumannii [21]) was 32 µg/mL, the Activity (Enterococcus faecalis [22]) was “inactive” and the Time (Staphylococcus aureus [23]) was 4 h. For the same compound, the MIC (Pseudomonas aeruginosa [24]) was > 32 µg/mL, the MIC (Acinetobacter baumannii [25]) was > 32 µg/mL and the MIC (Acinetobacter baumannii [26]) was 32 µg/mL. The MIC (Acinetobacter baumannii [27]) was > 32 µg/mL, the deltaTm [28] was 0.2 °C and the MIC (Acinetobacter baumannii [29]) was > 32 µg/mL.
